# Source: ChEMBL document CHEMBL2010801, “Semisynthesis and antimicrobial activity of novel guttiferone-A derivatives” (Bioorg Med Chem, 2012)
# The source made the active and inactive calls. No cut-off for these calls is given here.
# Key:
# Nakaseomyces glabratus = assay: Antifungal activity against Candida glabrata ATCC 90030 after 24 hrs by broth microdilution method; type: functional
# Procedure, shortened: (§1)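 Broth microdilution in microplates with a serial dilution series of compounds. Amphotericin B served as the fungicidal control and fluconazole as the fungistatic control. Yeast plates were incubated at 37 °C for 24 h.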
# Staphylococcus aureus [1] = assay: Ratio of MIC100 for chloramphenicol to MIC100 of compound for Staphylococcus aureus ATCC 6538 after 24 hrs by broth microdilution method; type: functional
# Salmonella typhimurium = assay: Antimicrobial activity against Salmonella typhimurium ATCC 14028 after 24 hrs by broth microdilution method; type: functional; conditions: Salmonella enterica subsp. enterica serovar Typhimurium
# Procedure, shortened: (§2)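 Microplate broth microdilution with a serial dilution series of compounds, using chloramphenicol as the antibacterial control. Bacterial plates were incubated at 35 °C for 24 h.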
# Pichia kudriavzevii = assay: Antifungal activity against Candida krusei ATCC 6258 after 24 hrs by broth microdilution method; type: functional; procedure, shortened: as §1
# Trichophyton tonsurans = assay: Antifungal activity against Trichophyton tonsurans after 48 hrs by broth microdilution method; type: functional
# Procedure, shortened: (§3)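 Broth microdilution against filamentous fungi with serially diluted compounds. Amphotericin B (fungicidal) and fluconazole (fungistatic) were run as controls. Plates were incubated at 30 °C for 48 h.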
# Staphylococcus aureus [2] = assay: Antimicrobial activity against Staphylococcus aureus ATCC 6538 after 24 hrs by broth microdilution method; type: functional; conditions: ATCC 6538, 24 h; for MIC50: read-out: MIC50; for MIC: read-out: MIC100; procedure, shortened: as §2
# Escherichia coli = assay: Antimicrobial activity against Escherichia coli ATCC 25922 after 24 hrs by broth microdilution method; type: functional; procedure, shortened: as §2
# Bacillus cereus = assay: Antimicrobial activity against Bacillus cereus ATCC 11778 after 24 hrs by broth microdilution method; type: functional; conditions: for MIC: read-out: MIC100; procedure, shortened: as §2
# Candida tropicalis = assay: Antifungal activity against Candida tropicalis ATCC 750 after 24 hrs by broth microdilution method; type: functional; procedure, shortened: as §1
# Candida albicans = assay: Antifungal activity against Candida albicans ATCC 09548 after 24 hrs by broth microdilution method; type: functional; procedure, shortened: as §1
# Proteus mirabilis = assay: Antimicrobial activity against Proteus mirabilis ATCC 25933 after 24 hrs by broth microdilution method; type: functional; procedure, shortened: as §2
# [3] = tested on: Staphylococcus epidermidis; assay: Antimicrobial activity against Staphylococcus epidermidis ATCC 12228 after 24 hrs by broth microdilution method; type: functional; procedure, shortened: as §2
# Cryptococcus neoformans = assay: Antifungal activity against Cryptococcus neoformans ATCC 90012 after 24 hrs by broth microdilution method; type: functional; procedure, shortened: as §1
# Pseudomonas aeruginosa = assay: Antimicrobial activity against Pseudomonas aeruginosa ATCC 9027 after 24 hrs by broth microdilution method; type: functional; procedure, shortened: as §2
# Nannizzia gypsea = assay: Antifungal activity against Microsporum gypseum after 48 hrs by broth microdilution method; type: functional; procedure, shortened: as §3
# Candida parapsilosis = assay: Antifungal activity against Candida parapsilosis ATCC 69548 after 24 hrs by broth microdilution method; type: functional; procedure, shortened: as §1
# [4] = Cytotoxicity against human PBMC after 48 hrs by MTT assay; type: cell-based; conditions: PBMC (peripheral blood mononuclear cells)
# Procedure, shortened: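 Normal human PBMC from healthy volunteers were isolated by Ficoll-Hypaque density gradient and seeded at 2.4 × 10⁶ cells/mL. Compounds were added at 100 to 0.06 and cells held 48 h at 37 °C, 5% CO₂. MTT was then added for 4 h, formazan dissolved in DMSO and A560 read. Untreated cells were taken as 100% viability. CC50 was obtained by linear regression.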
# [5] = tested on: Staphylococcus epidermidis; assay: Ratio of MIC100 for chloramphenicol to MIC100 of compound for Staphylococcus epidermidis ATCC 12228 after 24 hrs by broth microdilution method; type: functional
SMILES,MIC100 (Nakaseomyces glabratus),Ratio (Staphylococcus aureus [1]),MIC50 (Salmonella typhimurium),MIC100 (Salmonella typhimurium),MIC100 (Pichia kudriavzevii),MIC50 (Staphylococcus aureus [2]) [µM],MIC (Staphylococcus aureus [2]) [µM],MIC100 (Escherichia coli),"MIC (Bacillus cereus; ATCC 11778, 24 h) [µM]",MIC50 (Candida tropicalis),MIC100 (Candida tropicalis),MIC50 (Candida albicans),MIC100 (Candida albicans),MIC100 (Proteus mirabilis),MIC50 (Pseudomonas aeruginosa),MIC100 (Pseudomonas aeruginosa),MIC50 (Nannizzia gypsea),MIC50 (Candida parapsilosis),MIC100 (Candida parapsilosis),CC50 at 48 h [4] [µM],further results
CC(=O)Oc1ccc(C(=O)C2=C(O)[C@]3(CC=C(C)C)C[C@H](CC=C(C)C)[C@@](C)(CCC=C(C)C)[C@](CC=C(C)C)(C2=O)C3=O)cc1OC(C)=O,inactive,3.31,inactive,inactive,inactive,56,3.64,inactive,0.227,inactive,inactive,inactive,inactive,inactive,inactive,inactive,inactive,inactive,inactive,114,"MIC50 (Pichia kudriavzevii; ATCC 6258, 24 h, read-out: MIC50): 3640 µM; MIC (Trichophyton tonsurans; read-out: MIC100): 3640 µM; MIC50 (Escherichia coli; ATCC 25922, 24 h): 1820 µM; MIC50 (Bacillus cereus): inactive; MIC50 (Proteus mirabilis): inactive; MIC50 [3]: inactive; MIC100 [3]: inactive; MIC50 (Cryptococcus neoformans; ATCC 90012, 24 h, read-out: MIC50): 56 µM; MIC (Cryptococcus neoformans; ATCC 90012, 24 h, read-out: MIC100): 3.64 µM"
CC(C)=CCC[C@]1(C)[C@@H](CC=C(C)C)C[C@@]2(CC=C(C)C)C(=O)C(C(=O)c3ccc(OS(C)(=O)=O)c(OS(C)(=O)=O)c3)=C(O)[C@]1(CC=C(C)C)C2=O,inactive,3.66,inactive,inactive,inactive,51,3.29,inactive,1.65,inactive,inactive,inactive,inactive,inactive,inactive,inactive,inactive,inactive,inactive,> 132,"MIC50 (Pichia kudriavzevii; ATCC 6258, 24 h): 52.7 µM; MIC50 (Trichophyton tonsurans): 3290 µM; MIC100 (Trichophyton tonsurans): inactive; MIC50 (Escherichia coli; ATCC 25922, 24 h): 205 µM; MIC50 (Bacillus cereus; ATCC 11778, 24 h): 1650 µM; MIC50 (Proteus mirabilis): inactive; MIC50 [3]: inactive; MIC100 [3]: inactive; MIC100 (Cryptococcus neoformans): inactive; MIC50 (Cryptococcus neoformans; ATCC 90012, 24 h): 52.7 µM; MIC100 (Nannizzia gypsea): inactive"
CC(C)=CCC[C@]1(C)[C@@H](CC=C(C)C)C[C@@]2(CC=C(C)C)C(=O)C(C(=O)c3ccc(OS(=O)(=O)c4ccc(C)cc4)c(OS(=O)(=O)c4ccc(C)cc4)c3)=C(O)[C@]1(CC=C(C)C)C2=O,inactive,4.39,inactive,,inactive,43,2.74,inactive,21.9,inactive,inactive,inactive,inactive,inactive,inactive,inactive,inactive,inactive,inactive,> 113,"Ratio [5]: 3.5; MIC50 (Nakaseomyces glabratus): inactive; MIC50 (Pichia kudriavzevii): inactive; MIC50 (Trichophyton tonsurans): inactive; MIC100 (Trichophyton tonsurans): inactive; MIC50 (Escherichia coli): inactive; MIC50 (Bacillus cereus; ATCC 11778, 24 h): 171 µM; MIC50 ([3]; ATCC 12228, 24 h): 2740 µM; MIC100 (Cryptococcus neoformans): inactive; MIC50 (Cryptococcus neoformans; ATCC 90012, 24 h): 43.9 µM; MIC100 (Nannizzia gypsea): inactive"
